An excerpt weighted towards active compounds, which were near 1.8% of everything screened.
Apaf1 inhib = human Apaf-1 inhibition; reconstituted apoptosome caspase-3 activity, DEVD-Rh110 fluorescence; O14727; inhibition, % at 20 µM; 330,000 tested, 0.71% active; AID 489030; active = inhibition of at least 40% at 20 µM
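detection = Rh110 fluorescence intensity | test system = biochemical Apaf-1 apoptosome reconstitution | also added = cytochrome c and DEVD-Rh110 substrate | schedule = 30 min plus 50 min, RT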
PAD4 FP inh = blocks human protein arginine deiminase 4. inhibition, % at 6.36 µM. 330,000 tested, 0.41% active. AID 485272. Q9UM07. recombinant PAD4, RCA probe fluorescence polarization;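 active = percent inhibition above a cutoff equal to the mean of all tested compounds plus 3 SD, cut at about 15% in these data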
CTSL1 counter = cathepsin L1 inhibition, PFM18AAP counter-screen; recombinant F. hepatica cathepsin L1, Z-Leu-Arg-MCA fluorescence; inhibition, % at 5.96 µM; 300,000 tested, 0.49% active; AID 1906;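 active = inhibition above the mean of all tested compounds plus 3 SD, set per screening campaign, cut at about 17% in these data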
GSTO1 inh = counter-screen for RBBP9 inhibitors: inhibitors of human GSTO1. P78417. recombinant GSTO1, activity-based probe fluorescence polarization. inhibition, % at 5.96 µM. 300,000 tested, 1.1% active;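 active = inhibition above the campaign mean inhibition plus 3 SD, cut at about 35% in these data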
TDP2 inh = TDP2 (human) inhibition, absorbance primary screen | 370,000 tested, 0.34% active | O95551 | inhibition, % at 12.8 µM | recombinant TDP2, T5PNP hydrolysis, p-nitrophenol absorbance 415 nm;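 active = inhibition above the mean of all tested compounds plus 3 SD, set per campaign, cut at about 25% in these data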
Target sequence (O95551 whole entry, looked up): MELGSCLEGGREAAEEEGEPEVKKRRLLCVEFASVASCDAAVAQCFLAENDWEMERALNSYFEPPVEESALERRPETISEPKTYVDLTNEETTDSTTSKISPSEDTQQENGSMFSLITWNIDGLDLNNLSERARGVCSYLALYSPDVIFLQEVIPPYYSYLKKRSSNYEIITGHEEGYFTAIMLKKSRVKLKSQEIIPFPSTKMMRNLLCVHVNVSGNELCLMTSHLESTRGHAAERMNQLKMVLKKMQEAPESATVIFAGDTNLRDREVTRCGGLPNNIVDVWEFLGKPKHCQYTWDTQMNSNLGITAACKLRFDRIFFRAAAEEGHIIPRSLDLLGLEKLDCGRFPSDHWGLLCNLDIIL
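Incubation: 2 h at 37 °C; Test system: recombinant human TDP2; Quantity: enzyme 120 nM; Read-out basis: percent inhibition; Medium: 50 mM Tris-HCl pH 7.5 with Mg2+, KCl, DTT, BSA; Repeats: single replicate; Compound: 12.8 µM single point, 1% DMSO; Signal: epi absorbance; Reagent: 5 mM T5PNP chromogenic substrate; Benchmarks: no-enzyme high, DMSO-plus-enzyme low.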
GSTO1 inh conf = GSTO1 (human) inhibition, confirmation. recombinant GSTO1, probe fluorescence polarization. inhibition, % at 5.96 µM. AID 2176. shares compounds with GSTO1 inh. 2,400 tested, 54% active;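 active = inhibition above the primary screen's cutoff, its mean inhibition plus 3 SD, cut at about 35% in these data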;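 note: loss of polarization as inhibitors block binding of rhodamine sulfonate ester activity probe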
PAD4 FP conf = confirmation of human PAD4 inhibitors | shares compounds with PAD4 FP inh | recombinant PAD4, RCA probe fluorescence polarization | inhibition, % at 6.36 µM | 1,200 tested, 28% active | AID 488796;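 active = mean inhibition across replicates above the hit cutoff set by the earlier primary screen, cut at about 15% in these data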;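 note: inhibitors block active-site labeling by the probe so polarization falls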
Apaf-1 inh conf = confirmation of Apaf-1 inhibitors. reconstituted apoptosome, caspase-3 DEVD-Rh110 fluorescence. shares compounds with Apaf1 inhib. inhibition, % at 20 µM. 1,800 tested, 25% active;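 active = mean inhibition of at least 40% at 20 µM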
Rh110 quench = interferes with Rh110 fluorescence, flagging false Apaf-1 inhibitors | 1,800 tested, under 10 active | Rh110 fluorescence interference, quenched caspase reaction | shares compounds with Apaf1 inhib | activation (fluorescence interference), % at 20 µM;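 active = signal rise of 40% or more at 20 µM, treated as a fluorescence artifact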
Apaf1 inh interf = shows fluorescence interference in the Apaf-1 inhibitor assay format; shares compounds with Apaf1 inhib; fluorescence interference counterscreen, Apaf-1 assay format; IC50, µM; 460 tested, under 10 active; call rule not given here
Hits are given with their value; n = inactive; x = no result shown.

SMILES	Apaf1 inhib	PAD4 FP inh	CTSL1 counter	GSTO1 inh	TDP2 inh	GSTO1 inh conf	Apaf-1 inh conf	Rh110 quench	Apaf1 inh interf	others
CCC[C@H](/C=C/C(=O)OC(C)(C)C)Sc1ccc(N)cc1	x	x	x	x	n	x	x	x	x
COc1ccc(CC(=O)OCC(=O)NCc2ccc3c(c2)OCO3)cc1OC	n	n	x	x	n	x	x	x	x
CCCCNC(=O)C[C@@H]1C(=O)N(CCc2ccc(Cl)cc2)/C2=C/CCCCC[C@@]21C(=O)OCC	x	x	x	x	n	x	x	x	x
CC(C)[n+]1ccn(C2=C([O-])c3ccccc3C(=O)/C2=N\S(=O)(=O)c2ccccc2)c1	46	n	n	61	n	57	68	n	n
O=[N+]([O-])c1ccc(O)c(C=Nc2cccc3ccccc23)c1	88	n	n	52	n	n	n	n	x
O=C1/C(=N\S(=O)(=O)c2cccs2)C([n+]2ccc(CCCc3ccccc3)cc2)=C([O-])c2ccccc21	46	n	n	79	n	84	n	n	x
CCCCC[n+]1ccn(C2=C([O-])c3ccccc3C(=O)/C2=N\S(=O)(=O)c2ccccc2)c1	53	n	n	75	n	59	62	n	n
COc1ccccc1CNC1CCC12CCC(c1ccccc1)CC2 (stereo not given)	x	x	x	x	n	x	x	x	x
CCN1CCN(C2=C(NS(=O)(=O)c3ccc(NC(C)=O)cc3)C(=O)c3ccccc3C2=O)CC1	74	n	n	50	n	n	n	n	x
COc1ccc(N)cc1-n1c(C)ccc1C	84	n	n	45	n	n	n	n	x
O=C(CNc1nnnn1-c1ccccc1)N1CCCC1	x	x	x	x	n	x	x	x	x
CCCCNC(=O)C1CCCN1C(=O)Nc1cccc(C)c1 (stereo not given)	x	x	x	x	n	x	x	x	x
CC(=O)C1=C(C)N(Cc2ccc(Br)cc2)C(=S)NC1c1ccc(F)cc1 (stereo not given)	x	x	x	x	n	x	x	x	x
CC(=O)N(Cc1ccc(F)cc1)C1=C(NCCc2ccccc2)C(=O)c2ccccc2C1=O	78	n	n	44	n	46	76	n	n
CN(Cc1ccc(F)cc1)C(=O)CN1C(=O)C2(OCCCO2)c2ccccc21	x	x	x	x	n	x	x	x	x
O=[N+]([O-])c1cccc(C=Nc2cccc3ccccc23)c1O	93	n	n	41	n	n	44	n	n
CC(=O)[C@]1(O)Cc2c(O)c3c(c(O)c2[C@@H](O[C@H]2C[C@H](N)[C@H](O)[C@H](C)O2)C1)C(=O)c1ccccc1C3=O	47	84	n	67	x	59	n	n	x	PAD4 FP conf=89
COc1ccc(-c2cscc2N)cc1	x	x	x	x	n	x	x	x	x
CC(=O)C1(C(=O)N2CCOCC2)CC(c2ccccc2C(F)(F)F)=NO1 (stereo not given)	x	x	x	x	n	x	x	x	x
CCCCC[n+]1ccn(C2=C([O-])c3ccccc3C(=O)/C2=N\S(=O)(=O)c2ccc(Br)cc2)c1	61	n	n	47	n	n	43	n	n
Oc1ccc(C=Nc2cccc3ccccc23)c(O)c1	81	n	n	38	n	n	n	n	x
CC(=O)Nc1ccc(S(=O)(=O)NC2=C(N3CCN(C)CC3)C(=O)c3ccccc3C2=O)cc1	60	n	n	43	n	38	46	n	n
CC(C)(C)c1cc(C(=O)N/N=C/c2ccc(-c3ccccc3[N+](=O)[O-])o2)n[nH]1	42	48	n	52	n	n	n	n	x	PAD4 FP conf=n

Assay outcomes from PubChem BioAssay.
